{"source": "paper PMC3467149", "about": "(ACS medicinal chemistry letters, 2012)", "key": {"[1]": {"tested_on": "LRRK2 Ser910/Ser935 phosphorylation", "details": "intraperitoneal doses of up to 100 mg/Kg; cited from earlier work"}, "[2]": {"tested_on": ">150 protein and lipid kinases", "experiment": "KiNativ chemical proteomics, other kinases of the panel", "type": "in vivo, mouse", "details": "any dose (3–100 mg/kg)"}, "[3]": {"target": "T1, GST-LRRKT[A2016T] (1,326–2,527) (Homo sapiens, UniProt Q5S007, A2016T)", "T1 sequence (Q5S007 1326-2527 A2016T)": "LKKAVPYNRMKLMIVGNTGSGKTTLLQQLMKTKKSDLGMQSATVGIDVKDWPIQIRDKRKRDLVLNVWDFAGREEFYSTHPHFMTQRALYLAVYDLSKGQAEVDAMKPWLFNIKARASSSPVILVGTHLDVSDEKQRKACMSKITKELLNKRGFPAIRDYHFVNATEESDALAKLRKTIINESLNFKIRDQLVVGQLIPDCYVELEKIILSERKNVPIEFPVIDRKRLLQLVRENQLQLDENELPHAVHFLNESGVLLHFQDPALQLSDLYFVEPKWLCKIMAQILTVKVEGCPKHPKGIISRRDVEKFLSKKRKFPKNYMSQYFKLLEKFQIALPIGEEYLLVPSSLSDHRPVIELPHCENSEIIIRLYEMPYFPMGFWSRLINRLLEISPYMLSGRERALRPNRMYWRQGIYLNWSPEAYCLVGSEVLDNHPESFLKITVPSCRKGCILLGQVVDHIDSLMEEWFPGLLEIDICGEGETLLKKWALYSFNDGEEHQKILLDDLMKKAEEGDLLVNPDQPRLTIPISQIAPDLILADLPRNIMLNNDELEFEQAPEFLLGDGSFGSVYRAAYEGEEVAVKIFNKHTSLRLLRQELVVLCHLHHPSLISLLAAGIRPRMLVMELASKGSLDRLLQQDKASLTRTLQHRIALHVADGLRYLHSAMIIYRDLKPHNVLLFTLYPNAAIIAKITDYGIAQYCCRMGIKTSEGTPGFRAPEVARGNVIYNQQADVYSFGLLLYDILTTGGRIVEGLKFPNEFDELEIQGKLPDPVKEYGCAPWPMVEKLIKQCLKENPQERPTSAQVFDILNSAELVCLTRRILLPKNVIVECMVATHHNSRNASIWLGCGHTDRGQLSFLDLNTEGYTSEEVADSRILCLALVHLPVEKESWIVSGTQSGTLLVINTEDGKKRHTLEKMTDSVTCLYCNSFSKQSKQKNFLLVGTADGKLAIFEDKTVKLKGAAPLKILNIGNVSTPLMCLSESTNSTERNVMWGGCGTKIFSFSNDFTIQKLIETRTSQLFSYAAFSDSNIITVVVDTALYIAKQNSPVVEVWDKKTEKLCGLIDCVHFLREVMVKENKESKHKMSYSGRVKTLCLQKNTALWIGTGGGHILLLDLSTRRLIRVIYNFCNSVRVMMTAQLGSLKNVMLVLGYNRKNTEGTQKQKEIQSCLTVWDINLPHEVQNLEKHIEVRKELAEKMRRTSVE", "experiment": "Biochemical inhibition of GST-LRRK2[A2016T]", "details": "20 µM Nictide, 100 µM ATP"}, "LRRK2": {"target": "LRRK2 (Mus musculus, UniProt Q5S006)", "sequence (Q5S006 whole entry)": "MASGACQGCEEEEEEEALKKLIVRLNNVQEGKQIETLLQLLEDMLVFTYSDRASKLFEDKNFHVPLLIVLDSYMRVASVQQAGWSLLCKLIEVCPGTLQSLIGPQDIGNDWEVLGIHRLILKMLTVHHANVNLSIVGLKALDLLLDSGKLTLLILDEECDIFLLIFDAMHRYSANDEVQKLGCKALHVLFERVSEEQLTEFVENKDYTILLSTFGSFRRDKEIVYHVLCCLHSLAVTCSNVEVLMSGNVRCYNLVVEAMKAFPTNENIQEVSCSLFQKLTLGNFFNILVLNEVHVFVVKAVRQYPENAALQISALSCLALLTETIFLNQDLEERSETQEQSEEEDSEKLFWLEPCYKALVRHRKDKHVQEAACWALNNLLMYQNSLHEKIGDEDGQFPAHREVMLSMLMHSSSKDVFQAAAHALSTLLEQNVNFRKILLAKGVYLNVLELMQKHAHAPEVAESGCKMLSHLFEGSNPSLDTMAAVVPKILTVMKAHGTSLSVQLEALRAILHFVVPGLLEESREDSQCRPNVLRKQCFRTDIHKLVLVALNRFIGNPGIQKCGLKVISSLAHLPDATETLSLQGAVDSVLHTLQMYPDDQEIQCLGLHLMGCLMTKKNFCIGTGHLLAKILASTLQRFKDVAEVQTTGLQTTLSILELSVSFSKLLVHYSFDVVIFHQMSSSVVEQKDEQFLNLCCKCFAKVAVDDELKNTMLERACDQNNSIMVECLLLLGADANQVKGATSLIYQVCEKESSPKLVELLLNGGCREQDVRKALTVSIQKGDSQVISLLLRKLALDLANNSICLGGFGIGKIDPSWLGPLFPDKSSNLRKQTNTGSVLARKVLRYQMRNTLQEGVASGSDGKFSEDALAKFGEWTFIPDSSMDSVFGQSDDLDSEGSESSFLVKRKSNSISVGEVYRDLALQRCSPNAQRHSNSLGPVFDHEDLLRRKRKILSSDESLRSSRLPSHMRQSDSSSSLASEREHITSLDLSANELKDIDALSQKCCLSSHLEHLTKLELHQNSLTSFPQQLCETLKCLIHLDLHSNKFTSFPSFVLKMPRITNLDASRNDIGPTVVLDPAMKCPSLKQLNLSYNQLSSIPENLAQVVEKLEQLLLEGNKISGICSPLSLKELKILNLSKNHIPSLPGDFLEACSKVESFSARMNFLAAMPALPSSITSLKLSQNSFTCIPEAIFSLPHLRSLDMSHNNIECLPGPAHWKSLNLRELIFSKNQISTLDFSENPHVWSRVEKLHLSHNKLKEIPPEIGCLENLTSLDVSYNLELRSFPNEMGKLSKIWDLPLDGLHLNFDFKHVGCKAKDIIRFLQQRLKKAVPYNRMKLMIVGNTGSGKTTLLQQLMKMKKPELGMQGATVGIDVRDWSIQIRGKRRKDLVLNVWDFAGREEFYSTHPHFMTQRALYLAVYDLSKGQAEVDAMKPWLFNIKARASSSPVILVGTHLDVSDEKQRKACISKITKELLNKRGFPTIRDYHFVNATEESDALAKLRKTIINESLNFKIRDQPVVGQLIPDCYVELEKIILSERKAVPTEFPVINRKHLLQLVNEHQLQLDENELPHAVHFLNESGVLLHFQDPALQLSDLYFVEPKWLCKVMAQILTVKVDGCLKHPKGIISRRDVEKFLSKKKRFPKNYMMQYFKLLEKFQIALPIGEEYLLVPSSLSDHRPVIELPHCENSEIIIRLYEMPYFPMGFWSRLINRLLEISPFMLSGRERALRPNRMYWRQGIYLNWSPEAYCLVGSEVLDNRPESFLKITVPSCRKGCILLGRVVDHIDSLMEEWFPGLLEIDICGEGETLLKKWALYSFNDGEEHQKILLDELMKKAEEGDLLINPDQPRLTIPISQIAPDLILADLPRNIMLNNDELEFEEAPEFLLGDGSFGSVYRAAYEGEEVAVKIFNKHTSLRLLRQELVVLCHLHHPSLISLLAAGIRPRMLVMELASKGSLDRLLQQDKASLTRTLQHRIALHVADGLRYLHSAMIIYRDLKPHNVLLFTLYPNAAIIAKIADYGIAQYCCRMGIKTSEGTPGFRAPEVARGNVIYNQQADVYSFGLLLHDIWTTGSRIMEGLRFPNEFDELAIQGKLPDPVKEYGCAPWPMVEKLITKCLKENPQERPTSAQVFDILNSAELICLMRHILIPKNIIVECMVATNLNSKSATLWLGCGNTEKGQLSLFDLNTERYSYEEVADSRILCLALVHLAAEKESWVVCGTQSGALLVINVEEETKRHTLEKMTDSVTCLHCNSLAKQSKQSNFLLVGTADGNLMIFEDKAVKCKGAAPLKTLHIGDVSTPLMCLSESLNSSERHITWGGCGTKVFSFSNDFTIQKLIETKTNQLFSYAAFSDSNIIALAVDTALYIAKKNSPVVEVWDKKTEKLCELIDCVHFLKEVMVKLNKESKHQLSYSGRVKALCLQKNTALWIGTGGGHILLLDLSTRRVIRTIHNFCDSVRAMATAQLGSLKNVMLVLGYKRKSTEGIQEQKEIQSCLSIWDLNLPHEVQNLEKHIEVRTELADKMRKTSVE", "experiment": "KiNativ chemical proteomics of tissues from treated animals, LRRK2", "type": "in vivo", "details": "for LRRK2 target engagement (KiNativ): spleen"}, "[4]": {"tested_on": "GFP-LRRK2[A2016T] in HEK293 cells", "experiment": "Ser910/Ser935 phosphorylation in HEK293 cells, GFP-LRRK2[A2016T]", "type": "cell-based", "details": "90 min", "in_short": "(§1)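 HEK293 cells stably expressing the GFP-tagged LRRK2 mutant were treated with DMSO or increasing concentrations of test compound for 90 min. A reference LRRK2 inhibitor at 1 μM served as control. Cell lysates were immunoblotted for LRRK2 phospho-Ser910, phospho-Ser935 and total LRRK2.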"}, "panel of 451 kinases": {"tested_on": "panel of 451 kinases", "experiment": "KinomeScan analysis", "type": "binding", "details": "1 µM"}, "[5]": {"tested_on": "GFP-LRRK2[G2019S+A2016T] in HEK293 cells", "experiment": "Ser910/Ser935 phosphorylation in HEK293 cells, GFP-LRRK2[G2019S+A2016T]", "type": "cell-based", "details": "90 min", "in_short": "as §1"}, "[6]": {"tested_on": "LRRK2 Ser910/Ser935 phosphorylation", "type": "in vivo, mouse", "in_short": "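Mice received the test compound intraperitoneally at 100, 50, 30 or 10 mg/kg. Brain, spleen and kidney were collected, and endogenous LRRK2 was resolved by SDS-PAGE. Blots were probed with phospho-specific antibodies to Ser910 and Ser935 and for total LRRK2, with quantitative analysis of the blots.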"}, "JNK1/2/3": {"tested_on": "JNK1/2/3", "experiment": "KiNativ chemical proteomics of tissues from treated animals, JNK1/2/3", "type": "in vivo, mouse"}, "TBK1": {"target": "T2, TBK1 (Mus musculus, UniProt Q9WUN2)", "T2 sequence (Q9WUN2 1-729)": "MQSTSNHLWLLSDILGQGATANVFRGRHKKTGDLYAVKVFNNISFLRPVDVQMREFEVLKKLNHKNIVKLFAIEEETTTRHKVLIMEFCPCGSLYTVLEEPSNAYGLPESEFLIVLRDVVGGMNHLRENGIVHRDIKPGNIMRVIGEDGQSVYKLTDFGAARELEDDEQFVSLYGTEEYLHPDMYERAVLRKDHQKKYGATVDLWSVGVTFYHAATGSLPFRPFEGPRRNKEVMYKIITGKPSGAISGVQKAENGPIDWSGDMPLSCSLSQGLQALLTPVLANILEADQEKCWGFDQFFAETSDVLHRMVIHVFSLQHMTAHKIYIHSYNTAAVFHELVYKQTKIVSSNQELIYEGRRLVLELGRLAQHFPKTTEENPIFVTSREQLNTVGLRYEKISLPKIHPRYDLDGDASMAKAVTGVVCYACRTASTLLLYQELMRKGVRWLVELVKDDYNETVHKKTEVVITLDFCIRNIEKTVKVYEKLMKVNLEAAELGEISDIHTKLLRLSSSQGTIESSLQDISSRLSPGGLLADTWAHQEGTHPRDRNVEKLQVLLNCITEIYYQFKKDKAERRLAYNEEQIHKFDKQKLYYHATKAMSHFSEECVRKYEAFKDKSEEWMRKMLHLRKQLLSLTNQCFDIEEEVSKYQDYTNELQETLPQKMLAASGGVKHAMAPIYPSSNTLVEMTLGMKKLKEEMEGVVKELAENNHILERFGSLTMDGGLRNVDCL", "experiment": "KiNativ chemical proteomics of tissues from treated animals, TBK1", "type": "in vivo", "details": "read-out: TBK1 inhibition (KiNativ)"}}, "note": "Where two headings read alike, the source gives them in different places.", "data": [{"compound": "COc1cc(N2CCOCC2)ccc1Nc1ncc(F)c(Nc2ccccc2NS(C)(=O)=O)n1", "note": "[CZC-25146]", "values": [{"measurement": "inhibition of phosphorylation of Ser910 and Ser935 of LRRK2 in mouse brain", "setting": "[1]", "value": "none of these compounds are capable of effectively inhibiting"}]}, {"compound": "COc1cc(N2CCC(N3CCN(C)CC3)CC2)ccc1Nc1ncc(Cl)c(Nc2ccccc2S(=O)(=O)C(C)C)n1", "note": "[TAE684]", "values": [{"measurement": "inhibition of phosphorylation of Ser910 and Ser935 of LRRK2 in mouse brain", "setting": "[1]", "value": "none of these compounds are capable of effectively inhibiting"}]}, {"compound": "CNc1nc(Nc2ccc(C(=O)N3CCOCC3)cc2OC)ncc1Cl", "note": "[Compound 4]", "values": [{"measurement": "inhibition of kinases other than LRRK2 (KiNativ)", "setting": "[2]", "value": "≤ 50", "unit": "%"}, {"measurement": "effect of the A2016T mutation on inhibition", "setting": "[3]", "value": "maintains inhibition of the A2016T mutation"}, {"measurement": "LRRK2 target engagement (KiNativ)", "setting": "LRRK2; 10 mg/kg", "value": "80–90%"}, {"measurement": "LRRK2 target engagement (KiNativ)", "setting": "LRRK2; 30–100 mg/kg", "value": "greater than 90%"}, {"measurement": "concentration inducing dephosphorylation of Ser910 and Ser935", "setting": "[4]", "value": "1 to 3", "unit": "µM"}, {"measurement": "interactions detected in KinomeScan", "setting": "panel of 451 kinases", "value": "no interactions detected with kinases other than G2019S LRRK2 with the exception of one mutant form of c-Kit (L576P)"}, {"measurement": "concentration inducing dephosphorylation of Ser910 and Ser935", "setting": "[5]", "value": "1 to 3", "unit": "µM"}, {"measurement": "lowest dose inhibiting Ser910 and Ser935 phosphorylation in mouse brain", "setting": "[6]; mouse brain, intraperitoneal delivery", "value": 50, "unit": "mg/kg"}, {"measurement": "inhibition of LRRK2 Ser910/Ser935 phosphorylation in brain", "setting": "[6]; mouse, intraperitoneal 10 mg/kg", "value": "partial inhibition"}, {"measurement": "inhibition of LRRK2 Ser910/Ser935 phosphorylation in brain", "setting": "[6]; mouse, intraperitoneal 30 mg/kg", "value": "partial inhibition"}, {"measurement": "inhibition of LRRK2 Ser910/Ser935 phosphorylation in tissues", "setting": "[6]; mouse, intraperitoneal 50 mg/kg, all tissues", "value": "near complete inhibition"}, {"measurement": "dephosphorylation of Ser910 and Ser935 of LRRK2 in tissues", "setting": "[6]; mouse, intraperitoneal 100 mg/kg, kidney, spleen and brain", "value": "near complete dephosphorylation"}, {"measurement": "JNK1/2/3 inhibition (KiNativ)", "setting": "JNK1/2/3; 50 mg/kg", "value": "35–40%"}, {"measurement": "JNK1/2/3 inhibition (KiNativ)", "setting": "JNK1/2/3; 100 mg/kg", "value": "35–40%"}, {"measurement": "inhibition at 50 mg/kg", "setting": "TBK1", "value": "35 to 40", "unit": "%"}, {"measurement": "inhibition at 100 mg/kg", "setting": "TBK1", "value": "35 to 40", "unit": "%"}]}, {"compound": "COc1cc(C(=O)N2CCC(N3CCN(C)CC3)CC2)ccc1Nc1ncc2c(n1)N(C)c1ccccc1C(=O)N2C", "note": "[LRRK2-IN-1, reference compound]", "values": [{"measurement": "effect of the A2016T mutation on inhibition", "setting": "[3]", "value": "dramatic resistance"}, {"measurement": "LRRK2 inhibition (KiNativ)", "setting": "LRRK2; brain, 100 mg/kg", "value": "no LRRK2 inhibition"}, {"measurement": "inhibition of phosphorylation of Ser910 and Ser935 of LRRK2 in mouse brain", "setting": "[1]", "value": "none of these compounds are capable of effectively inhibiting"}]}]}
